SENP8 block-1: SENP8 protease inhibitors, primary screen, biochemical, luminescence. purified SENP8, Z-RLRGG-aminoluciferin cleavage. inhibition, % at 10 µM. 330,000 tested, 1.2% active; in the data active means inhibition above about 50%
Target sequence (Q96LD8 whole entry, looked up): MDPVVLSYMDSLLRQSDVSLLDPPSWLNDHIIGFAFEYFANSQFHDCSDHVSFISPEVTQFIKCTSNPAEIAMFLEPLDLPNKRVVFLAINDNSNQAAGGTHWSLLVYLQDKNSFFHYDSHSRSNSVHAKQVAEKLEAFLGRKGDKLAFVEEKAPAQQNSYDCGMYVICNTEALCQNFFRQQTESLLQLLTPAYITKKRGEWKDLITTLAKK
UBC13 inh: UBC13 polyubiquitin chain formation inhibitors, primary screen, biochemical, TR-FRET, uHTS; inhibition, % at 20 µM; 330,000 tested, 0.47% active; in the data active means inhibition above about 45%, passing the limit was not always enough
SENP7 block: SENP7 protease inhibitors, primary screen, biochemical, luminescence, uHTS | Sentrin-specific protease 7 (Homo sapiens), Q9BQF6 | recombinant SENP7, Z-RLRGG-aminoluciferin luminescence, 40 min | inhibition, % at 5 µM | 330,000 tested, 1.5% active | AID 434973, 2010;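 active means inhibition above about 50% at the single test dose, limit read from the data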
SENP6 inh: SENP6 protease inhibitors, primary screen, biochemical, luminescence, uHTS; Recombinant SENP6 catalytic domain, aminoluciferin luminescence; 330,000 tested, 1.8% active; inhibition, % at 10 µM; Sentrin-specific protease 6 (Homo sapiens), Q9GZR1;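 active means inhibition above about 50% at the single tested dose, limit read from the data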
Target sequence (Q9GZR1 628-1112 limits assumed): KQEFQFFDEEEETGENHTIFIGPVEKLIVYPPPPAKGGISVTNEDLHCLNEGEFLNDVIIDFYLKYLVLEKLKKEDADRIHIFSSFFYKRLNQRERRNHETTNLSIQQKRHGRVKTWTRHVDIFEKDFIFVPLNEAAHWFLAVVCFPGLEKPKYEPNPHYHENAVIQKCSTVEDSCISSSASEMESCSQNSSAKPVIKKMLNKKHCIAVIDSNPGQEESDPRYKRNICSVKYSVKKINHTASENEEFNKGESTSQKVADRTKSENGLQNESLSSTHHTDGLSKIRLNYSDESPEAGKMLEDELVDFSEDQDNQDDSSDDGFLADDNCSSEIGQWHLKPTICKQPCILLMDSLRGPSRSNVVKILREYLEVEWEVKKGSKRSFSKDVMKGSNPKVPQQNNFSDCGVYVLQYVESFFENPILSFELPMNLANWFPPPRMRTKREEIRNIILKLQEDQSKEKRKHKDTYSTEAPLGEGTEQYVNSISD
SENP8 block-2: human SENP8 protease inhibitors, primary screen, biochemical, fluorescence, Nedd8 protein substrate, uHTS | 360,000 tested, 0.64% active | AID 602440, 2012 | Sentrin-specific protease 8 (Homo sapiens), Q96LD8 | recombinant SENP8 | inhibition, % at 20 µM; in the data active means inhibition mostly above about 40%, no sharp cut-off; inactive means mostly below about 27%
Apaf-1 inh: inhibitors of human Apaf-1 apoptosome, primary screen, biochemical, DEVD-Rh110 fluorescence, uHTS; Apoptotic protease-activating factor 1 (Homo sapiens), O14727; reconstituted apoptosome caspase-3 activity; inhibition, % at 20 µM; 330,000 tested, 0.71% active; AID 489030, 2010; active means inhibition of at least 40% at 20 µM
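Material: reconstituted apoptosome with Apaf-1, cytochrome c, caspase-9, procaspase-3, dATP / Buffer or medium: pH 7.5 Hepes buffer with CHAPS, BSA, DTT / Also added: cytochrome c with DEVD-Rh110 / Schedule: compound with Apaf-1, dATP, procaspase-3 30 min, then 50 min reaction, room temperature / Technique: rhodamine 110 fluorescence at Ex 480/Em 540 nm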
SENP8 confirm: SENP8 protease inhibitors, retest, confirmation, biochemical, luminescence, single concentration. shares compounds with SENP7 block. Recombinant SENP8, Z-RLRGG-aminoluciferin luminescence, 60 min. inhibition, % at 12.5 µM. 6,200 tested, 40% active. AID 488912, 2010;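 active means mean inhibition across replicates above about 50%, limit read from the data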
SENP6 conf: SENP6 protease inhibitors, confirmation, biochemical, luminescence, single concentration; shares compounds with SENP7 block; 6,200 tested, 58% active; AID 488915, 2010; inhibition, % at 12.5 µM; recombinant SENP6, Z-RLRGG-aminoluciferin luminescence
SENP7 conf: SENP7 protease inhibitors, retest, confirmation, biochemical, luminescence, single concentration | shares compounds with SENP7 block | recombinant SENP7, Z-RLRGG-aminoluciferin luminescence, 40 min | inhibition, % at 12.5 µM | 6,200 tested, 69% active | AID 488917, 2010
Casp3 select: caspase-3 protease inhibitors, confirmation, selectivity assay for SENP inhibitor project, biochemical, single concentration; purified caspase-3, Z-DEVD-aminoluciferin luminescence, 60 min; AID 488918, 2010; inhibition, % at 12.5 µM; 6,200 tested, 60% active; shares compounds with SENP7 block;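 active means mean inhibition above about 50%, limit read from the data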
Luc interf: luminescence interference (SENP counter-screen) | inhibition, % at 12.5 µM | 6,200 tested, 39% active | Pre-incubated SENP8/Z-RLRGG-aminoluciferin, luciferase luminescence interference | shares compounds with SENP7 block;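 active means mean inhibition above about 50% when retested at one dose, limit read from the data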
Large screens that a line does not name were inactive (follow-up assays come after a bar, where shown). An excerpt weighted towards active compounds, which were near 3% of everything screened.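 How the source made its calls, unless noted: active means mean inhibition above about 50% in the one-dose retest (limit read from the data); inactive means the rest.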

O=C(Nc1ccc2ccccc2c1)c1cccc(F)c1	SENP8 block-1 60, SENP7 block 73 | SENP8 confirm inactive | SENP6 conf 59 | SENP7 conf 87 | Casp3 select inactive | Luc interf inactive
CNC(=O)COC(=O)c1ccc(-c2nc3ccccc3s2)s1	SENP8 block-1 93, SENP7 block 97, SENP6 inh 97 | SENP8 confirm inactive | SENP6 conf inactive | SENP7 conf 51 | Casp3 select 52 | Luc interf inactive
Cc1ccc(S(=O)(=O)N(C)C[C@H]2OCCCC[C@@H](C)Oc3ccc(NC(=O)Cc4ccccc4)cc3C(=O)N([C@H](C)CO)C[C@@H]2C)cc1	none (no result: SENP8 block-1, UBC13 inh, SENP7 block, SENP6 inh, Apaf-1 inh)
CCCC(=O)Nc1ccc(NC(=O)c2cccc(OC)c2)nc1	SENP6 inh 52 | SENP8 confirm inactive | SENP6 conf inactive | SENP7 conf 75 | Casp3 select 76 | Luc interf 52
CC(C)NC(=O)C1(C)CSCC(=O)N1CCCN1CCOCC1 (centres undefined)	none (no result: SENP8 block-1, UBC13 inh, SENP7 block, SENP6 inh, Apaf-1 inh)
Cc1ccc(/C=C2\SC(=S)N(CCCC(=O)N3CCOCC3)C2=O)cc1	SENP8 block-1 83.8, SENP7 block 84.3, SENP6 inh 84.4 | SENP8 confirm 90.2 | SENP6 conf 89.0 | SENP7 conf 96.9 | Casp3 select 72.5 | Luc interf 74.6
CCCC(=O)Nc1cccc(-c2nc3cc(C)c(C)cc3o2)c1	SENP7 block 91 | SENP8 confirm inactive | SENP6 conf inactive | SENP7 conf inactive | Casp3 select inactive | Luc interf 54
COc1ccc(-c2oc3c(c2C(=O)OCCO)C(OCCCO)CCC3)cc1 (centres undefined)	none (no result: SENP8 block-1, UBC13 inh, SENP7 block, SENP6 inh, Apaf-1 inh)
COc1ccc(C(C)(O)c2nc(-c3cccc(O)c3)cs2)cc1 (centres undefined)	none (no result: SENP8 block-1, UBC13 inh, SENP7 block, SENP6 inh, Apaf-1 inh)
c1cncc(CN2CCN(c3cc(-c4cnc5ccccc5c4)nc4ccnn34)CC2)c1	none (no result: SENP8 block-1, UBC13 inh, SENP7 block, SENP6 inh, Apaf-1 inh)
O=C(Nc1ccc(Cl)c(Cl)c1)c1ccc(Cl)c(Cl)c1	none
COc1ccc(OC)cc1	none
COc1ccc(NC(=O)COc2nsnc2N2CCOCC2)c(OC)c1	none
COc1ccc(/C=C2/SC(=S)N(CCCC(=O)N3CCN(C)CC3)C2=O)cc1	SENP8 block-1 54.3, SENP7 block 69.1, SENP6 inh 65.1 | SENP8 confirm 58.4 | SENP6 conf 60.0 | SENP7 conf 86.4 | Casp3 select 66.6 | Luc interf 69.4
Cc1ccc(C(=O)Nc2cc3ccccc3oc2=O)cc1	SENP8 block-1 89, SENP7 block 98, SENP6 inh 91 | SENP8 confirm inactive | SENP6 conf inactive | SENP7 conf inactive | Casp3 select 56 | Luc interf inactive
Cc1cc(NC(=O)COC(=O)COc2ccc(C(=O)c3ccccc3)cc2)no1	none
O=C(Nc1cccc(Cl)c1)c1ccc(OC(=S)N2CCOCC2)cc1	SENP7 block 79 | SENP8 confirm inactive | SENP6 conf inactive | SENP7 conf 78 | Casp3 select inactive | Luc interf inactive
Cn1cccc1C(=O)NCCc1ccc(Cl)cc1	SENP7 block 55, SENP6 inh 62 | SENP8 confirm inactive | SENP6 conf inactive | SENP7 conf 82 | Casp3 select 72 | Luc interf 58
Cc1cccc(NS(=O)(=O)c2ccc(C)c(C(=O)OCC(=O)Nc3cc(C)on3)c2)c1	none
COc1ccc(/C=C/c2nc3ccccc3n2C)cc1	SENP8 block-1 96, SENP7 block 101, SENP6 inh 101 | SENP8 confirm 100 | SENP6 conf 101 | SENP7 conf 103 | Casp3 select 99 | Luc interf 97
Fc1ccc(-n2nnc(-c3nccs3)n2)cc1	SENP8 block-1 87, SENP7 block 91, SENP6 inh 88 | SENP8 confirm 88 | SENP6 conf 92 | SENP7 conf 100 | Casp3 select 96 | Luc interf 67
CCOc1ccc(-c2nnc(-c3ccccc3)o2)cc1	SENP8 block-1 91, SENP7 block 93, SENP6 inh 96 | SENP8 confirm inactive | SENP6 conf inactive | SENP7 conf inactive | Casp3 select inactive | Luc interf inactive
CCc1nc2ccc(C(=O)NCCCN(C)C)cn2c1N(C)CCCc1ccccc1	none (no result: SENP8 block-1, UBC13 inh, SENP7 block, SENP6 inh, Apaf-1 inh)
Cc1ccc(CNC(=O)C2(C)CCN2C(=O)Cc2ccc(-c3ccccc3)cc2)cc1 (centres undefined)	none (no result: SENP8 block-1, UBC13 inh, SENP7 block, SENP6 inh, Apaf-1 inh)
Cc1onc(-c2ccccc2Cl)c1C(=O)c1ccccc1	none
Cc1cccc(/C(N)=N/OC(=O)c2ccncc2)c1	SENP8 block-1 75.4, SENP7 block 92.4, SENP6 inh 89.0 | SENP8 confirm 78.9 | SENP6 conf 84.2 | SENP7 conf 95.8 | Casp3 select 91.9 | Luc interf 79.8
CCCc1nc2ccc(Cl)cn2c1Cc1ccccc1	none (no result: SENP8 block-1, UBC13 inh, SENP7 block, SENP6 inh, Apaf-1 inh)
O=C(Nc1ccc(N2CCCC2)c(Cl)c1)c1cccs1	SENP8 block-1 58 | SENP8 confirm 79 | SENP6 conf 74 | SENP7 conf 92 | Casp3 select 70 | Luc interf 62
CC(C)c1ccc(NC(=O)Nc2nc(C(N)COCc3ccccc3)cs2)cc1 (centres undefined)	none (no result: SENP8 block-1, UBC13 inh, SENP7 block, SENP6 inh, Apaf-1 inh)
O=C(CCNC(=O)N1CC(=O)Nc2ccccc21)NCc1cccc(C(F)(F)F)c1	none (no result: SENP8 block-1, UBC13 inh, SENP7 block, SENP6 inh, Apaf-1 inh)
Cc1ccc(CONC(=O)c2cccc(C)c2)cc1	SENP6 inh 64.6 | SENP8 confirm inactive | SENP6 conf inactive | SENP7 conf 78.4 | Casp3 select 76.7 | Luc interf 56.0
COc1cccc(NC(=O)Nc2ccc3nsnc3c2)c1	SENP6 inh 50 | SENP8 confirm 57 | SENP6 conf 52 | SENP7 conf 77 | Casp3 select inactive | Luc interf 54
Cc1ccc(NC(=O)c2sccc2C)nc1	SENP8 block-1 92, SENP7 block 99, SENP6 inh 99 | SENP8 confirm 94 | SENP6 conf 95 | SENP7 conf 102 | Casp3 select 98 | Luc interf 92

Screens (PubChem)
